One assay concerns the target KDR (Homo sapiens, UniProt P35968). The assay can be described thus: ELISA kinase assay, KDR. The format is biochemical. Particulars: read-out: KDR inhibition @100 nmol/L.
The target in the next assay is T1, DDR2 (Homo sapiens, UniProt Q16832).
T1 sequence (Q16832 22-855): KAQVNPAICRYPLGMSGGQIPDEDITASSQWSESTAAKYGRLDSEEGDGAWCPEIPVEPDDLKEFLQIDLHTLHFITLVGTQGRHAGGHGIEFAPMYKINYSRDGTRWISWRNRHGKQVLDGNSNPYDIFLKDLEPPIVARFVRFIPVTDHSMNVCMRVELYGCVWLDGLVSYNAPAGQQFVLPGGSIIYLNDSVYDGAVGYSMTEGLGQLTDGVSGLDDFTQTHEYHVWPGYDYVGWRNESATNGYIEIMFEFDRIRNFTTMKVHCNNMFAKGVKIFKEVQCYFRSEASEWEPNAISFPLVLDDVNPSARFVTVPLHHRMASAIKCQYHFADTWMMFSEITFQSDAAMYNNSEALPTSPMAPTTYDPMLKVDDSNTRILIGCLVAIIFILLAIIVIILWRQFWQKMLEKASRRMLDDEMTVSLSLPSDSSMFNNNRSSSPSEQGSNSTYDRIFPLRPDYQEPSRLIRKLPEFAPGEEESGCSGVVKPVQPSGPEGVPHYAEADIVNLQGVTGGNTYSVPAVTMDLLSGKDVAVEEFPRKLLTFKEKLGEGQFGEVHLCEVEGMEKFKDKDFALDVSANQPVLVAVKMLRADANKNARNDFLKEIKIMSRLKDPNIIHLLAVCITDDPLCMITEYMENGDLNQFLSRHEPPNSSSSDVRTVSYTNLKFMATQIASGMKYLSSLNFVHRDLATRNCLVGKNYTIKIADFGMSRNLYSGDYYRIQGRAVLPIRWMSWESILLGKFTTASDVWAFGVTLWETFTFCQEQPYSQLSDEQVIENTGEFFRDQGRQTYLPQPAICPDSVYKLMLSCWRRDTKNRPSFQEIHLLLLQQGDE
The assay can be described thus: ELISA kinase assay, DDR2. The format is biochemical. Particulars: DDR2 IC50, two separate experiments. (In an ELISA, binding on a coated surface is turned into a signal by an enzyme label.)

Another assay deals with DDR1 (Homo sapiens, UniProt Q08345). The assay can be described thus: ELISA kinase assay, DDR1. The format is biochemical.
DDR1, sequence (Q08345 19-913): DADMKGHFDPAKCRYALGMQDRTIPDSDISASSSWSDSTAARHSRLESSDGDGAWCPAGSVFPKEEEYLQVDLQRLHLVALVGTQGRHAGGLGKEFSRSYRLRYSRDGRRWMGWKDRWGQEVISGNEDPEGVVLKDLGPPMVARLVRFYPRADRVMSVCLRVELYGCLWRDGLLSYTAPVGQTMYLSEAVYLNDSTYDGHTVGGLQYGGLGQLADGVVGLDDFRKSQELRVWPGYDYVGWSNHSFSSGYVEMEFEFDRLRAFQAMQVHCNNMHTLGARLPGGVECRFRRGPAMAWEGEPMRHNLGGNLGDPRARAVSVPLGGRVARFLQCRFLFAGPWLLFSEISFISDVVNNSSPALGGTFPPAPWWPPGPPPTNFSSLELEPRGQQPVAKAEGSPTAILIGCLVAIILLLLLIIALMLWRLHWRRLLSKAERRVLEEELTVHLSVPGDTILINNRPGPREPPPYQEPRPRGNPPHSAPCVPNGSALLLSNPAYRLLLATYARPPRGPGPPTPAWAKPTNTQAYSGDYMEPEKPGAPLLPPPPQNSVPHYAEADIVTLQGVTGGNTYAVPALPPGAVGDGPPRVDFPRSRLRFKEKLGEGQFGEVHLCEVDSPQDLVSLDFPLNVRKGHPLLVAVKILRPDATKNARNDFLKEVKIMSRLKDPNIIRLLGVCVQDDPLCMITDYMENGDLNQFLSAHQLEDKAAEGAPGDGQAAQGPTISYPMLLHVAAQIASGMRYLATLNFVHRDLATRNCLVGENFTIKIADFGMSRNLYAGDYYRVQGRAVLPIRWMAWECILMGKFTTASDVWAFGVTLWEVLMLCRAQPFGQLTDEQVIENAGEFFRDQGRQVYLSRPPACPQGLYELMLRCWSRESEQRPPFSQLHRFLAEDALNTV
The subject of assay [1] is DDR2 phosphorylation in MRC-5. The assay can be described thus: DDR2 phosphorylation in TGF-β stimulated MRC-5. The format is cell-based. As to conditions: 1 μmol/L, MRC-5, 24 h TGF-β stimulation. A digest of the protocol: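 Confluent MRC-5 fibroblasts are stimulated with TGF-β (5 ng/mL) and treated with a range of test compound concentrations for 24 h. Western blots are probed for phospho-DDR2, fibronectin, α-SMA, with GAPDH as loading control.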

The next assay has as its target RET (Homo sapiens, UniProt P07949). The assay can be described thus: ELISA kinase assay, RET. The format is biochemical. As to conditions: for inhibition at 0.1 µM: read-out: RET inhibition @100 nmol/L; for inhibition at 0.01 µM: read-out: RET inhibition @10 nmol/L.
The target in a further assay is T2, Flt-3 (Homo sapiens, UniProt P36888).
T2 sequence (P36888 27-993): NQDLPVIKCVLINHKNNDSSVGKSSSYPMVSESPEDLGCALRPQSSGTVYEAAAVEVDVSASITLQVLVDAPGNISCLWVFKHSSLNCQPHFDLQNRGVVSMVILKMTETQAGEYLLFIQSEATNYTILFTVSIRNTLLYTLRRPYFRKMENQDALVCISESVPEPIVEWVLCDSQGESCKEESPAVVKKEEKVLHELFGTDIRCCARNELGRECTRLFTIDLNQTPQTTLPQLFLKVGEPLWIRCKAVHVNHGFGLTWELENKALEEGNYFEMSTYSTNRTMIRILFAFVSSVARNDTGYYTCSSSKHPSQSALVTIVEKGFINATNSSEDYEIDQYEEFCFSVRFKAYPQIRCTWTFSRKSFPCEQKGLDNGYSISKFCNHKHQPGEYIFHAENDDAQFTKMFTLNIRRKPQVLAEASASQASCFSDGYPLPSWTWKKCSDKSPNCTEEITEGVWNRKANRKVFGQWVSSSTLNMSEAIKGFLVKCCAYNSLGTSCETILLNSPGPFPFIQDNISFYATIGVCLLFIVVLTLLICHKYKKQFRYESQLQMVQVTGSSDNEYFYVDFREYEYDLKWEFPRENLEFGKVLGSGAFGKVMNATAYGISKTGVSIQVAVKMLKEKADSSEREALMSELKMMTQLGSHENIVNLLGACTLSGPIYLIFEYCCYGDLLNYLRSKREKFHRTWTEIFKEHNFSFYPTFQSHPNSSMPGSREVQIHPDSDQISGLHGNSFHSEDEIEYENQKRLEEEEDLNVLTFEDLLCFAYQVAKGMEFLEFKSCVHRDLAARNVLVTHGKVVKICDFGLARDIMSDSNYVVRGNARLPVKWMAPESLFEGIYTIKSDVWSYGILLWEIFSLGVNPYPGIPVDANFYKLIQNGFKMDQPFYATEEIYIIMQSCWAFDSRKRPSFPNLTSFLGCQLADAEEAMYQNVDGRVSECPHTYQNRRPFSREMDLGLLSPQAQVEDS
As to the kind of experiment: ELISA kinase assay, Flt-3. The format is biochemical. Particulars: for inhibition at 0.1 µM: read-out: Flt-3 inhibition@100 nmol/L; for inhibition at 0.01 µM: read-out: Flt-3 inhibition @10 nmol/L.

As usually defined, the IC50 is the concentration that inhibits the measured activity by half. Lower therefore signals higher potency.

KDR, sequence (P35968 20-1356): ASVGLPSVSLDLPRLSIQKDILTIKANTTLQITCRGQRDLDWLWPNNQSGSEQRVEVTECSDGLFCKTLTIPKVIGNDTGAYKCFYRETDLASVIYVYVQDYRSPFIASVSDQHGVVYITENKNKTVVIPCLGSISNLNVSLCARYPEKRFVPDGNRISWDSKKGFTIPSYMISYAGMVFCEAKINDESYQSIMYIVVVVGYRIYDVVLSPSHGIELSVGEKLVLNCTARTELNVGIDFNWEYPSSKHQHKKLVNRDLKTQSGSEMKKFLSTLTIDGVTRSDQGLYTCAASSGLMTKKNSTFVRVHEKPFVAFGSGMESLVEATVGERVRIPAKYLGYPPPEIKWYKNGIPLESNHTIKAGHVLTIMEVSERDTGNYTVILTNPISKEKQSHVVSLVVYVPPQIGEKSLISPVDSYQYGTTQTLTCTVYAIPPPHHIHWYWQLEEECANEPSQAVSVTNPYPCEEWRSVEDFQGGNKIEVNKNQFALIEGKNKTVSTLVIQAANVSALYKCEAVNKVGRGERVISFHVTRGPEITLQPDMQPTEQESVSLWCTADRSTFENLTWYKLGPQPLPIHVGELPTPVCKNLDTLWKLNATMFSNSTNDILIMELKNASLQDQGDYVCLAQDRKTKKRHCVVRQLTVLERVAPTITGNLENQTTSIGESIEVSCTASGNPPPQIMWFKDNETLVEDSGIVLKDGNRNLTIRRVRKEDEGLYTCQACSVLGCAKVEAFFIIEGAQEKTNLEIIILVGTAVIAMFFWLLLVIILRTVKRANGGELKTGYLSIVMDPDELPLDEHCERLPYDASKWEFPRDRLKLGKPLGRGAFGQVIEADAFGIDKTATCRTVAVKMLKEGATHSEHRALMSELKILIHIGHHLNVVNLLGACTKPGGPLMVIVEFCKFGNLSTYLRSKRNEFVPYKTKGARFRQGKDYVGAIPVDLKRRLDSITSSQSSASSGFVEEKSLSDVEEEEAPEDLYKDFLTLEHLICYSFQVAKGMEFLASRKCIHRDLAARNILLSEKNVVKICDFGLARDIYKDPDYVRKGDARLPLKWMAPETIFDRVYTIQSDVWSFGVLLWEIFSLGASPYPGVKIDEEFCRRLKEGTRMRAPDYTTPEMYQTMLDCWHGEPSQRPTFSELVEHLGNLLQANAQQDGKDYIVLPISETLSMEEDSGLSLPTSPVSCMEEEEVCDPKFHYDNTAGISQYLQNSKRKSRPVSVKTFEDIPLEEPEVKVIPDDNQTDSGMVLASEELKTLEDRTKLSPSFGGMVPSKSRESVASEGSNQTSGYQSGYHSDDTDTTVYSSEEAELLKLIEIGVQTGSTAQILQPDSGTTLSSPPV
RET, sequence (P07949 29-1114): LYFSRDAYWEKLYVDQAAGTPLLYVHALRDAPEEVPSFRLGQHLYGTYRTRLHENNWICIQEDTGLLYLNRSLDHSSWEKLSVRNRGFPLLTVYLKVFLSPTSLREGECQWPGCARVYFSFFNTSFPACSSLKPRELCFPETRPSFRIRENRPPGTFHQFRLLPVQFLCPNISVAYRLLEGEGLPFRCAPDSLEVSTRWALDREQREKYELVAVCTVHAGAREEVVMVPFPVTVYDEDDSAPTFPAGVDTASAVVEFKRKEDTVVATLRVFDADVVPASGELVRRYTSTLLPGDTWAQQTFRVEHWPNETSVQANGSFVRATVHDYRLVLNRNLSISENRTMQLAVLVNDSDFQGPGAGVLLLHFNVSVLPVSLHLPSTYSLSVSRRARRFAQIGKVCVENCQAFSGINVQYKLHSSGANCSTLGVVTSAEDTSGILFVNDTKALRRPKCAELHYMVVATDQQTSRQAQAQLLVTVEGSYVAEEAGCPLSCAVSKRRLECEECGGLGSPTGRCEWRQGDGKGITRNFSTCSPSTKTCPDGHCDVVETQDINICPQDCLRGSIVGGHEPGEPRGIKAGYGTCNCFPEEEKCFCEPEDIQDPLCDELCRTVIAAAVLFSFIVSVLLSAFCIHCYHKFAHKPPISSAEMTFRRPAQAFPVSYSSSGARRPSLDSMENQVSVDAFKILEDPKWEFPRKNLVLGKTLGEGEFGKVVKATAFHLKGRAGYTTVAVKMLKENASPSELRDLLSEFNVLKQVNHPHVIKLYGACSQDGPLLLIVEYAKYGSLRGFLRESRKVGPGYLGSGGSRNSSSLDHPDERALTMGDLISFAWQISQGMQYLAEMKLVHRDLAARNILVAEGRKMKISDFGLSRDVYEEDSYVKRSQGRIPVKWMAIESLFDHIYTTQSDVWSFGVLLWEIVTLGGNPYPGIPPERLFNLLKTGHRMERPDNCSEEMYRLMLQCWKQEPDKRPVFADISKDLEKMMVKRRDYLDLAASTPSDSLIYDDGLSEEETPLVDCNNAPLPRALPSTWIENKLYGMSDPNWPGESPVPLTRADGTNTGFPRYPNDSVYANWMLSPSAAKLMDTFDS

With `Cc1ccc(NC(=O)C(C)c2cccc(C(F)(F)F)c2)cc1-c1ccc2nc(Nc3cnn(C)c3)ncc2c1` (stereo not drawn) [Compound 39, N-(4-Methyl-3-(2-((1-methyl-1H-pyrazol-4-yl)amino)quinazolin-6-yl)phenyl)-2-(3-(trifluoromethyl)phenyl)propanamide], at KDR, the inhibition at 0.1 µM stood at 70.2%.
Turning to `Cc1ccc(NC(=O)Nc2cccc(C(F)(F)F)c2)cc1-c1ccc2nc(Nc3cnn(C)c3)ncc2c1` [Compound 37, 1-(4-Methyl-3-(2-((1-methyl-1H-pyrazol-4-yl)amino)quinazolin-6-yl)phenyl)-3-(3-(trifluoromethyl)phenyl)urea], the inhibition at 0.1 µM at KDR amounted to 89.3%.
For the compound `Cc1ccc(C(=O)Nc2cccc(C(F)(F)F)c2)cc1-c1ccc2nc(Nc3cnn(C4CC4)c3)ncc2c1` [Compound 24, 3-(2-((1-Cyclopropyl-1H-pyrazol-4-yl)amino)quinazolin-6-yl)-4-methyl-N-(3-(trifluoromethyl)phenyl)benzamide], the IC50 against DDR2 was 2.8 ± 0.5 nM; at DDR1, 13.8 nM. In assay [1], the “inhibition of DDR2 phosphorylation” value is listed as “high inhibitory activity”.
Regarding `COc1ccc(C(=O)Nc2cccc(C(F)(F)F)c2)cc1-c1ccc2nc(Nc3cnn(C)c3)ncc2c1` [Compound 33, 4-Methoxy-3-(2-((1-methyl-1H-pyrazol-4-yl)amino)quinazolin-6-yl)-N-(3-(trifluoromethyl)phenyl)benzamide], on DDR2, the IC50 came to 2.3 ± 0.5 nM. Further, the values for the inhibition at 0.1 µM at RET and on Flt-3 were 41.3% and 59.7%, respectively.
For `CC(=O)N1CCN(Cc2cc(NC(=O)c3ccc(C)c(-c4ccc5nc(Nc6cnn(C)c6)ncc5c4)c3)cc(C(F)(F)F)c2)CC1` [Compound 28, N-(3-((4-Acetylpiperazin-1-yl)methyl)-5-(trifluoromethyl)phenyl)-4-methyl-3-(2-((1-methyl-1H-pyrazol-4-yl)amino)quinazolin-6-yl)benzamide], half-maximal inhibition against DDR2 (IC50) was put at 1.8 ± 0.1 nM. For the same compound, the figures for the inhibition at 0.01 µM at RET and at Flt-3 were 91.8% and 92.4%, respectively.
`Cc1ccc(C(=O)Nc2cccc(C(F)(F)F)c2)cc1-c1ccc2cn[nH]c2c1` [Compound 7, 3-(1H-Indazol-6-yl)-4-methyl-N-(3-(trifluoromethyl)phenyl)benzamide]: inhibition on DDR1 was half-maximal at 9.74 nM (IC50).
On to `Cc1ccc(C(C)NC(=O)c2cccc(C(F)(F)F)c2)cc1-c1ccc2nc(Nc3cnn(C4CC4)c3)ncc2c1` (stereo not drawn) [Compound 43, N-(1-(3-(2-((1-Cyclopropyl-1H-pyrazol-4-yl)amino)quinazolin-6-yl)-4-methylphenyl)ethyl)-3-(trifluoromethyl)benzamide], for which inhibition against DDR2 was half-maximal at 4.3 ± 1 nM (IC50). Besides, the inhibition at 0.1 µM on KDR amounted to 26.9%.
Regarding `Cc1ccc(C(=O)NCc2cccc(C(F)(F)F)c2)cc1-c1ccc2nc(Nc3cnn(C)c3)ncc2c1` [Compound 38, 4-Methyl-3-(2-((1-methyl-1H-pyrazol-4-yl)amino)quinazolin-6-yl)-N-(3-(trifluoromethyl)benzyl)benzamide], the inhibition at 0.1 µM on KDR is 94%.
For the compound `CCc1ccc(C(=O)Nc2cccc(C(F)(F)F)c2)cc1-c1ccc2nc(Nc3cnn(C)c3)ncc2c1` [Compound 32, 4-Ethyl-3-(2-((1-methyl-1H-pyrazol-4-yl)amino)quinazolin-6-yl)-N-(3-(trifluoromethyl)phenyl)benzamide], on DDR2, the half-inhibitory concentration (IC50) is 4.1 ± 0.7 nM. For the same compound, the inhibition at 0.1 µM at RET is 77.1%; on Flt-3 it was 61.8%.
Take `Cc1ccc(C(=O)Nc2cc(CN3CCCN(C)CC3)cc(C(F)(F)F)c2)cc1-c1ccc2nc(Nc3cnn(C)c3)ncc2c1` [Compound 30, 4-Methyl-N-(3-((4-methyl-1,4-diazepan-1-yl)methyl)-5-(trifluoromethyl)phenyl)-3-(2-((1-methyl-1H-pyrazol-4-yl)amino)quinazolin-6-yl)benzamide]: at DDR2, 2.8 ± 0.2 nM corresponded to half-maximal inhibition (IC50). Besides, the inhibition at 0.01 µM on RET amounted to 93.2%; at Flt-3 it was 97%.

The record behind these values is article PMC9279635 (Acta Pharmaceutica Sinica. B, 2021).
